Source: ChEMBL document CHEMBL1275300, “Synthesis and antituberculosis activity of some new pyridazine derivatives. Part II” (Eur J Med Chem, 2010)
In brackets after ≈: the same amount, converted by molar mass.

What follows are compounds tested on Mycobacterium tuberculosis (assay: Antimicrobial activity against Mycobacterium tuberculosis H37Rv ATCC 27294 by microplate alamar blue assay).
Assay type: functional, organism-based
Procedure, shortened: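 M. tuberculosis H37Rv (ATCC 27294) grown in BACTEC 12B medium and tested by microplate Alamar Blue assay. Compounds were dissolved in DMSO, diluted with distilled water, and tested as ten 2-fold dilutions. Read-out was fluorescence. IC90 is the concentration giving 90% fluorescence reduction versus controls; IC50 is defined the same way at 50%.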
CCOC(=O)Cn1nc(-c2ccc(Cl)cc2)ccc1=O was tested, and the IC50 was > 100 µg/mL and the IC90 was > 100 µg/mL.
Cc1ccc(-c2ccc(=O)n(CC(N)=O)n2)cc1 was tested, and the IC50 was > 100 µg/mL and the IC90 was > 100 µg/mL.
C#CCn1nc(-c2ccc(C)cc2)ccc1=O gave an IC50 of 63.7 µg/mL (≈ 284 µM) and an IC90 of 89.2 µg/mL (≈ 398 µM).
With COC(=O)Cn1nc(-c2ccc(Cl)cc2)ccc1=O the IC50 was 94.2 µg/mL (≈ 338 µM) and the IC90 was > 100 µg/mL.
For COC(=O)Cn1nc(-c2ccc(Br)cc2)ccc1=O, the IC50 was 73.2 µg/mL (≈ 227 µM) and the IC90 was > 100 µg/mL.
CCOC(=O)C(C)n1nc(-c2ccc(Cl)cc2)ccc1=O (stereo unspecified) was tested, and the IC50 was 28.6 µg/mL (≈ 93.2 µM) and the IC90 was 46 µg/mL (≈ 150 µM).
With C#CCn1nc(-c2ccc(Cl)cc2)ccc1=O the IC50 was 34.7 µg/mL (≈ 142 µM) and the IC90 was > 100 µg/mL.
In the case of C=CCn1nc(-c2ccc(Cl)cc2)ccc1=O, the IC50 is reported as 36.6 µg/mL (≈ 148 µM) and the IC90 is reported as 61.6 µg/mL (≈ 250 µM).
CCOC(=O)Cn1nc(-c2ccc(C)cc2)ccc1=O was tested, and the IC50 was > 100 µg/mL and the IC90 was > 100 µg/mL.
For CCOC(=O)Cn1nc(-c2ccc(Br)cc2)ccc1=O, the IC50 was > 100 µg/mL and the IC90 was > 100 µg/mL.
C=CCn1nc(-c2ccc(Br)cc2)ccc1=O showed an IC50 of 37.8 µg/mL (≈ 130 µM) and an IC90 of 46.8 µg/mL (≈ 161 µM).
With C=CCn1nc(-c2ccc(C)cc2)ccc1=O the IC50 was 60.7 µg/mL (≈ 268 µM) and the IC90 was 76.5 µg/mL (≈ 338 µM).
With COC(=O)Cn1nc(-c2ccc(C)cc2)ccc1=O the IC50 was > 100 µg/mL and the IC90 was > 100 µg/mL.
NC(=O)Cn1nc(-c2ccc(Cl)cc2)ccc1=O was tested, and the IC50 was > 100 µg/mL and the IC90 was > 100 µg/mL.
With NC(=O)Cn1nc(-c2ccc(Br)cc2)ccc1=O the IC50 was > 100 µg/mL and the IC90 was > 100 µg/mL.
Compound CCOC(=O)C(C)n1nc(-c2ccc(Br)cc2)ccc1=O (stereo unspecified) has an IC50 of 26.8 µg/mL (≈ 76.5 µM) and an IC90 of 47.5 µg/mL (≈ 135 µM).
C#CCn1nc(-c2ccc(Br)cc2)ccc1=O was tested, and the IC50 was 97.8 µg/mL (≈ 338 µM) and the IC90 was > 100 µg/mL.
In the case of CCOC(=O)C(C)n1nc(-c2ccc(C)cc2)ccc1=O (stereo unspecified), the IC50 is reported as 64.9 µg/mL (≈ 227 µM) and the IC90 is reported as 84 µg/mL (≈ 293 µM).
